# Read-outs that look alike come from different tables or passages of the source. Where a SMILES comes first, the peptide text is derived from it.
# Legend:
# Assay type in all cases: biochemical
# caspase-3 (Casp3) = biological target: T1, caspase-3 (Casp3) (Homo sapiens, UniProt P42574); test: Fluorometric enzyme inhibition assay, Casp3; conditions: SEM
# T1 sequence (P42574 29-175 limits assumed): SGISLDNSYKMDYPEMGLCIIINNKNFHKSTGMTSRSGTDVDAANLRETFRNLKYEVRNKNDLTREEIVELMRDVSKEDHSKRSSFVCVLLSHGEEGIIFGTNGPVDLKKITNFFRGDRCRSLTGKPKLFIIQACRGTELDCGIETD
# T1 sequence (P42574 176-277 limits assumed): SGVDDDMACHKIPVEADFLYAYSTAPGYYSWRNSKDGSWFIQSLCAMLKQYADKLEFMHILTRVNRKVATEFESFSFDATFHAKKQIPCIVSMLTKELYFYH
# Method in brief: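 Recombinant Casp3 produced in house, 2 nM/well, in 100 mM HEPES pH 7.0, 150 mM NaCl, 0.1% CHAPS, 1.5% sucrose, 10 mM DTT. Preincubated with DMSO-diluted test compound 5 min, 37 °C. AcDEVD-AFC (Km 7.6 μM) at 5 μM (384-well, duplicate) or 10 μM (96-well, triplicate). Fluorescence ex 400/em 505 nm at 37 °C, 40 min reading. Four-parameter IC50 converted to Ki via Cheng–Prusoff.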
# caspase-2 (Casp2) = biological target: T2, caspase-2 (Casp2) (Homo sapiens, UniProt P42575); test: Fluorometric enzyme inhibition assay, Casp2
# T2 sequence (P42575 170-333 limits assumed): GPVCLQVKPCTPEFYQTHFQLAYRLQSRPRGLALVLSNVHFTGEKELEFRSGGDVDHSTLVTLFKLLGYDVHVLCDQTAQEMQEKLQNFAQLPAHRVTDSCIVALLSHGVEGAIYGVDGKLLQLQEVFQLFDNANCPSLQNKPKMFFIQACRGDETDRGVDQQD
# T2 sequence (P42575 348-452 limits assumed): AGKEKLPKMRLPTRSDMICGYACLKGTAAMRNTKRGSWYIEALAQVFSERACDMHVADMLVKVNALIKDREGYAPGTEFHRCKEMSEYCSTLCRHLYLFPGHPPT
# Method in brief: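 In-house recombinant Casp2 in 100 mM MES pH 6.5, 150 mM NaCl, 0.1% CHAPS, 1.5% sucrose, 10 mM DTT. […] 384-well: 20 nM enzyme, 10 μM substrate, duplicate. 96-well: 5 nM, 25 μM, triplicate. AFC fluorescence (ex 400/em 505 nm) at 37 °C, 40 min point. Four-parameter IC50 fit, converted by Cheng–Prusoff.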
# [1] = biological target: T3, circularly permutated caspase-2 (cpCasp2) (Homo sapiens, UniProt P42575); test: Fluorometric enzyme inhibition assay, cpCasp2
# T3 sequence (P42575 1-452): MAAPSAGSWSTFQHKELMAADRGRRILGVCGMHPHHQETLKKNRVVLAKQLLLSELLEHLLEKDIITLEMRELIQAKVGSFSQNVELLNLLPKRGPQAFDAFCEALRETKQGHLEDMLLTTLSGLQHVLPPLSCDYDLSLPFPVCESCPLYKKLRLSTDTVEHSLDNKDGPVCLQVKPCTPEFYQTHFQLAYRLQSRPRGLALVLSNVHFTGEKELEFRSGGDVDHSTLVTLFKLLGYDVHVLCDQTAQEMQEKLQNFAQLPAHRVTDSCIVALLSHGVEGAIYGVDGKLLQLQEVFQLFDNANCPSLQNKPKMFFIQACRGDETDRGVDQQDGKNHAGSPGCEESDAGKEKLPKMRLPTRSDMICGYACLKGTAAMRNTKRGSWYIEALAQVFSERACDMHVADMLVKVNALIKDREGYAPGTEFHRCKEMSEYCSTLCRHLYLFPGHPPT
Ki (caspase-3 (Casp3)) [µM],Ki (caspase-2 (Casp2); SEM) [µM],Ki ([1]; SEM) [µM],Ki [1] [µM],Ki (caspase-2 (Casp2)) [µM],Compound
0.0603,0.0331,0.0646,–,–,"CC(=O)N[C@H](C(=O)N[C@@H](CC(=O)O)C(=O)N[C@H](C(=O)N[C@@H](C)C(=O)N[C@H](C=O)CC(=O)O)[C@@H](C)O)[C@@H](C)O [compound 55, (4S,7S,10S,13S,16S)-7-(Carboxymethyl)-16-formyl-4,10-bis[(R)-1-hydroxyethyl]-13-methyl-2,5,8,11,14-pentaoxo-3,6,9,12,15-pentaazaoctadecan-18-oic acid] (Ac-TDTAD-aldehyde)"
5.75,–,–,> 100,–,"CC(=O)N[C@H](C(=O)N1CCC[C@H]1C(=O)N[C@H](C=O)CC(=O)O)C(C)C [compound 17, (S)-3-[(S)-1-(Acetyl-L-valyl)pyrrolidine-2-carboxamido]-4-oxobutanoic acid] (Ac-Val-Pro-Asp-aldehyde)"
9.55,–,–,–,> 100,"CC(=O)NCCCC[C@H](NC(=O)[C@@H](NC(C)=O)C(C)C)C(=O)N[C@H](C=O)CC(=O)O [compound 31, (S)-3-{(S)-6-Acetamido-2-[(S)-2-acetamido-3-methylbutanamido]hexanamido}-4-oxobutanoic acid] (Ac-Val-Lys(Ac)-Asp-aldehyde)"
0.224,20,20.9,–,–,"CC(=O)NCCCC[C@H](NC(=O)[C@@H](NC(=O)[C@@H](NC(C)=O)[C@@H](C)O)C(C)C)C(=O)N[C@H](C=O)CC(=O)O [compound 30, (4S,7S,10S,13S)-10-(4-Acetamidobutyl)-13-formyl-4-[(R)-1-hydroxyethyl]-7-isopropyl-2,5,8,11-tetraoxo-3,6,9,12-tetraazapentadecan-15-oic acid] (Ac-TVK(Ac)D-aldehyde)"

# — article PMC9616052 (Archiv der Pharmazie, 2022)
